Laboratory results: ChEMBL document CHEMBL2375300, “New potent calcimimetics: II. Discovery of benzothiazole trisubstituted ureas” (Bioorg Med Chem Lett, 2013)
pEC50: −log10 of the molar value. Active and inactive are the calls of the source. The rule behind the calls is not given here.

How the values were obtained:
Rattus norvegicus [1] = test: Antihyperparathyroidism activity in Sprague-Dawley rat chronic renal failure model assessed as increase in serum phosphorus level at 10 mg/kg, po after 24 hrs; format: functional, organism-based; set-up: dose 10 mg/kg
Summary of the method: (§1)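 One week later each received one oral gavage of 10 mg/kg in 0.5% methylcellulose (5 mL/kg), or vehicle alone. Rats were fasted 24 h before decapitation at 2, 6 or 24 h. Serum PTH was measured by rat IRMA, and Ca and P by chemistry analyzer. n = 9–12, ANOVA/t-test against CRF vehicle.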

[2] = target: T1, Extracellular calcium-sensing receptor (Homo sapiens) (UniProt P41180); test: Ratio of R-568 EC50 to compound EC50 for positive allosteric modulation of human CaSR
T1 sequence (whole entry): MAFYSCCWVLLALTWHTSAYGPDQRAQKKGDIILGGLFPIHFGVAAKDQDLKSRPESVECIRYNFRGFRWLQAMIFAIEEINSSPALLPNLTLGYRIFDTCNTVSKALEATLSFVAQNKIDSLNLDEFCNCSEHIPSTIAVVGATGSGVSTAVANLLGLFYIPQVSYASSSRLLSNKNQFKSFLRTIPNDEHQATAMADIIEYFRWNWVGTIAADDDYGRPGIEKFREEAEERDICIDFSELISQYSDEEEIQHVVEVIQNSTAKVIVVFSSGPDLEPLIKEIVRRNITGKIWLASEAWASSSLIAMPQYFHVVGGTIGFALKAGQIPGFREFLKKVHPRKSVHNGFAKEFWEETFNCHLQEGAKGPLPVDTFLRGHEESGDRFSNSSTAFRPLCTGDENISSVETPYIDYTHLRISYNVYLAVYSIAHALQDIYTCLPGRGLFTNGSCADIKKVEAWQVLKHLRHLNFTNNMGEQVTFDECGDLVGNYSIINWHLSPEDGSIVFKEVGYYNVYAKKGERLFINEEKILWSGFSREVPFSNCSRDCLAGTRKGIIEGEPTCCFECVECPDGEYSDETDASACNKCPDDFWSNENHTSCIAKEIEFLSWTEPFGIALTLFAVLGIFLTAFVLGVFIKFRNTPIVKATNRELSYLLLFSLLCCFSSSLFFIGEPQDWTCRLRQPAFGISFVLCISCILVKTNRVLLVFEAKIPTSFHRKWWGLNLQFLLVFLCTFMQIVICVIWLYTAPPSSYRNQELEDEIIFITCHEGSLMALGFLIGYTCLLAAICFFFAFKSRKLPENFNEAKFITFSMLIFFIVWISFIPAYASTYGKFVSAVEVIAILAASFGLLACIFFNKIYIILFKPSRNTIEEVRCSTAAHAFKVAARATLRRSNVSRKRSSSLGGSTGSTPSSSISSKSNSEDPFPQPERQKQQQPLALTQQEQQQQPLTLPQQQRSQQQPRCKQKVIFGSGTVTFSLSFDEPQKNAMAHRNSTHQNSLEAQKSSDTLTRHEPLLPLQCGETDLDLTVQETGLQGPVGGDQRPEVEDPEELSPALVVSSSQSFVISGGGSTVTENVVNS

[3] = target: T2, Extracellular calcium-sensing receptor (Homo sapiens, UniProt P41180); test: Positive allosteric modulation of human CaSR expressed in CHO cells assessed as increase in intracellular calcium level after 5 hrs by luciferase reporter gene assay; format: functional, cell-based
T2 sequence (P41180 whole entry): T1 sequence (whole entry)
Summary of the method: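 CHO cells stably transfected with human CaSR and a luciferase reporter (clone ET8-5-5) were seeded at 50K/well, grown 24 h, then serum-starved overnight. Cells were exposed for 5 h at 37 °C to compound dilutions crossed with a CaCl2 range, in HEPES pH 7.4 buffer with 0.3 mM CaCl2 baseline. Luminescence was read. EC50 was taken at 2 mM calcium, n ≥ 1.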

[4] = AUC in Sprague-Dawley rat chronic renal failure model at 0.3 mg/kg, iv; format: ADME, organism-based; set-up: dose 0.3 mg/kg, route intravenous; settings: in vivo
Summary of the method: (§2)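 Single intravenous dose of 0.3 mg/kg given to chronic renal failure rats. AUC, Cmax, clearance, volume of distribution and half-life were derived from the plasma exposure.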

[5] = Cmax in Sprague-Dawley rat chronic renal failure model at 0.3 mg/kg, iv; format: ADME, organism-based; set-up: dose 0.3 mg/kg, route intravenous; settings: in vivo; summary of the method: as §2
[6] = Aqueous solubility of the compound at pH 2; format: physicochemical
Summary of the method: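 Aqueous solubility measured at pH 2.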

Rattus norvegicus [7] = test: Antihyperparathyroidism activity in Sprague-Dawley rat chronic renal failure model assessed as decrease in serum PTH level at 10 mg/kg, po after 24 hrs relative to vehicle-treated control; format: functional; set-up: scale not given: the % may be the effect or the level left; summary of the method: as §1
Rattus norvegicus [8] = test: Toxicity in Sprague-Dawley rat chronic renal failure model assessed as decrease in serum calcium level at 10 mg/kg/day, po administered for 2 months measured 24 hrs post last dose relative to vehicle-treated control; format: organism-based; set-up: route oral; settings: in vivo
Summary of the method: (§3)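 Male Sprague–Dawley rats with 5/6 nephrectomy were dosed orally once daily at 10 or 30 mg/kg/day in 0.5% methylcellulose (5 mL/kg), or given vehicle. Dosing ran about 2 months, starting after a post-surgery untreated period. Rats were fasted and killed by decapitation 24 h after the last dose. Serum PTH was measured by rat IRMA and Ca by chemistry analyzer. n = 6–10, compared with CRF vehicle.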

Rattus norvegicus [9] = test: Toxicity in Sprague-Dawley rat chronic renal failure model assessed as aortic calcification at 10 to 30 mg/kg/day, po administered for 2 months measured 24 hrs post last dose by histological analysis; format: organism-based, Aorta; set-up: route oral; settings: in vivo
Summary of the method: (§4)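 After an untreated interval, they were gavaged once daily with the dihydrochloride salt in 0.5% methylcellulose, or with vehicle at 5 mL/kg. Mortality and side effects were monitored during treatment. Rats were fasted 24 h, then decapitated, and the aorta was examined histologically for calcification.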

Rattus norvegicus [10] = test: Antihyperparathyroidism activity in Sprague-Dawley rat chronic renal failure model assessed as […] at 30 mg/kg/day, po administered for 2 months measured 24 hrs post last dose relative to vehicle-treated control; format: functional; summary of the method: as §3
Rattus norvegicus [11] = test: Antihyperparathyroidism activity in Sprague-Dawley rat chronic renal failure model assessed as […] at 10 mg/kg/day, po administered for 2 months measured 24 hrs post last dose relative to vehicle-treated control; format: functional; summary of the method: as §3
[12] = Metabolic stability in intestinal fluid (unknown origin) at pH 2 to 12; format: ADME; settings: simulated gi fluid
Rattus norvegicus [13] = test: Toxicity in Sprague-Dawley rat chronic renal failure model assessed as decrease in serum calcium level at 10 mg/kg/day, po administered for 2 months measured 24 hrs post last dose (reference value: 4%); format: organism-based; set-up: route oral; scale not given: the % may be the effect or the level left; settings: in vivo, 30 mg/kg, in the assay text read “at 30 mg/kg/day” for “at 10 mg/kg/day”; summary of the method: as §3
[14] = Half life in Sprague-Dawley rat chronic renal failure model at 0.3 mg/kg, iv; format: ADME, organism-based; set-up: dose 0.3 mg/kg, route intravenous; settings: in vivo; summary of the method: as §2
Rattus norvegicus [15] = test: Clearance in Sprague-Dawley rat at 0.3 mg/kg, iv; format: ADME, organism-based; set-up: dose 0.3 mg/kg, route intravenous; settings: in vivo
[16] = Volume of distribution in Sprague-Dawley rat chronic renal failure model at 0.3 mg/kg, iv; format: ADME, organism-based; set-up: dose 0.3 mg/kg, route intravenous; settings: in vivo; summary of the method: as §2
Rattus norvegicus [17] = test: Antihyperparathyroidism activity in Sprague-Dawley rat chronic renal failure model assessed as decrease in serum PTH level at 10 mg/kg, po after 6 hrs relative to vehicle-treated control; format: functional; set-up: scale not given: the % may be the effect or the level left; summary of the method: as §1
[18] = Clearance in Sprague-Dawley rat chronic renal failure model at 0.3 mg/kg, iv; format: ADME, organism-based; set-up: dose 0.3 mg/kg, route intravenous; settings: in vivo; summary of the method: as §2
[19] = Metabolic stability in serum (unknown origin) at pH 2 to 12; format: ADME
Rattus norvegicus [20] = test: Antihyperparathyroidism activity in Sprague-Dawley rat chronic renal failure model assessed as decrease in serum PTH level at 10 mg/kg, po after 2 hrs relative to vehicle-treated control; format: functional; set-up: scale not given: the % may be the effect or the level left; summary of the method: as §1
Rattus norvegicus [21] = test: Toxicity in Sprague-Dawley rat chronic renal failure model assessed as mortality at 10 to 30 mg/kg/day, po administered for 2 months measured 24 hrs post last dose; format: organism-based; set-up: route oral; settings: in vivo; summary of the method: as §4
Rattus norvegicus [22] = test: Toxicity in Sprague-Dawley rat chronic renal failure model assessed as decrease in serum calcium level at 10 mg/kg, po after 24 hrs; format: organism-based; set-up: dose 10 mg/kg, route oral; settings: in vivo; summary of the method: as §1
Rattus norvegicus [23] = test: Toxicity in Sprague-Dawley rat chronic renal failure model assessed as side effects at 10 to 30 mg/kg/day, po administered for 2 months measured 24 hrs post last dose; format: organism-based; set-up: route oral; settings: in vivo; summary of the method: as §4
Salmonella typhimurium = test: Genotoxicity in Salmonella typhimurium at 10 uM by Ames test; format: toxicity, organism-based; settings: salmonella enterica subsp. enterica serovar typhimurium
[24] = target: Voltage-gated inwardly rectifying potassium channel KCNH2 (Homo sapiens, UniProt Q12809); test: Inhibition of human ERG at 10 uM
Chain of Voltage-gated inwardly rectifying potassium channel KCNH2 (Q12809 whole entry): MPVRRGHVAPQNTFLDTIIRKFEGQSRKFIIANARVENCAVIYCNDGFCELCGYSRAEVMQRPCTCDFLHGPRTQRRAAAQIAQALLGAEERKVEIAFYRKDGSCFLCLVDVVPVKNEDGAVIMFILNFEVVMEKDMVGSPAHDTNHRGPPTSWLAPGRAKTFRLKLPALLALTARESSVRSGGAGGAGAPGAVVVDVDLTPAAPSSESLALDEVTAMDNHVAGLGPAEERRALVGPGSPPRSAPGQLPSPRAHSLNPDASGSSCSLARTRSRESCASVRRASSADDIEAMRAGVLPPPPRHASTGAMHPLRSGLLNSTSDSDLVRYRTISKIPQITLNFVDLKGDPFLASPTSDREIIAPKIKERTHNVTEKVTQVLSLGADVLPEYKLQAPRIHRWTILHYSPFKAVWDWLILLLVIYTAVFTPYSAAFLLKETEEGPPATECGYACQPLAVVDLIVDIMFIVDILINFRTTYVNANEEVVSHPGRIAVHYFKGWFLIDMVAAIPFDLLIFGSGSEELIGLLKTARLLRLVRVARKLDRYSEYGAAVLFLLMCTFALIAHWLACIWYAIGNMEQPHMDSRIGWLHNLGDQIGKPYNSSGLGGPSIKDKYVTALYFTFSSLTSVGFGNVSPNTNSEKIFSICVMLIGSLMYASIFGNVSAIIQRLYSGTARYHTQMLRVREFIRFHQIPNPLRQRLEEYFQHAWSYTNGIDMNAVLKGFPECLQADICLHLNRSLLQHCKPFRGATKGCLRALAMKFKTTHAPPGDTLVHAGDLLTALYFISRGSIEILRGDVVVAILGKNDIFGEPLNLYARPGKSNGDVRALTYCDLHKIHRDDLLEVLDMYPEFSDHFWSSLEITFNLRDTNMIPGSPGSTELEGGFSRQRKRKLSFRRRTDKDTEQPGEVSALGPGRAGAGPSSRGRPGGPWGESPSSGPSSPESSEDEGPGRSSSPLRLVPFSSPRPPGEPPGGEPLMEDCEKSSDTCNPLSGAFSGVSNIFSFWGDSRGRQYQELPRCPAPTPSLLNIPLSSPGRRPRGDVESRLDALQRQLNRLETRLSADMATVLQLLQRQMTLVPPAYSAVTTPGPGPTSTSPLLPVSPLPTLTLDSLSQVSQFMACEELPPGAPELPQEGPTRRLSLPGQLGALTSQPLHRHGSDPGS

pEC50 [3]	Structure (SMILES)	also measured
	O=C(Nc1nc2ccccc2s1)N(CCC(c1ccccc1)c1ccccc1)CCN1CCOCC1 [listing 1 of 2 here]	Activity (Rattus norvegicus [1]): Active; Ratio EC50 [2]: 4
7.52	Cc1ccc2nc(NC(=O)N(CCC(c3ccccc3)c3ccccc3)CCN3CCOCC3)sc2c1	
6.00	O=C(Nc1cccnc1)N(CCC(c1ccccc1)c1ccccc1)CCN1CCOCC1	
7.10	CS(=O)(=O)c1ccc2nc(NC(=O)N(CCC(c3ccccc3)c3ccccc3)CCN3CCOCC3)sc2c1	
7.52	CS(=O)(=O)Nc1ccc2nc(NC(=O)N(CCC(c3ccccc3)c3ccccc3)CCN3CCOCC3)sc2c1	
7.10	O=C(Nc1nc2cc(Cl)ccc2o1)N(CCC(c1ccccc1)c1ccccc1)CCN1CCOCC1	
7.00	O=C(O)c1ccc2nc(NC(=O)N(CCC(c3ccccc3)c3ccccc3)CCN3CCOCC3)sc2c1	
6.70	O=C(Nc1nccc(-c2nccs2)n1)N(CCC(c1ccccc1)c1ccccc1)CCN1CCOCC1	
7.10	O=C(Nc1nc2ccc(CO)cc2s1)N(CCC(c1ccccc1)c1ccccc1)CCN1CCOCC1	
7.10	Cc1cc(C)nc(NC(=O)N(CCC(c2ccccc2)c2ccccc2)CCN2CCOCC2)c1	
6.52	O=C(Nc1nc2ccccc2n1Cc1ccccc1)N(CCC(c1ccccc1)c1ccccc1)CCN1CCOCC1	
6.70	Cc1cc(NC(=O)N(CCC(c2ccccc2)c2ccccc2)CCN2CCOCC2)no1	
7.52	CS(=O)(=O)Nc1ccc2sc(NC(=O)N(CCC(c3ccccc3)c3ccccc3)CCN3CCOCC3)nc2c1	
	Cl.Cl.O=C(Nc1nc2ccccc2s1)N(CCC(c1ccccc1)c1ccccc1)CCN1CCOCC1	AUC [4]: 162 ng·h/mL; Cmax [5]: 546 ng/mL; solubility [6]: 300 µg/mL; Activity (Rattus norvegicus [7]): -49%; Activity (Rattus norvegicus [8]): Non-toxic; Activity (Rattus norvegicus [9]): Non-toxic; Activity (Rattus norvegicus [10]): -88%; Activity (Rattus norvegicus [11]): -76%; Stability [12]: Stable; Activity (Rattus norvegicus [13]): 9%; half-life [14]: 404 min; clearance (Rattus norvegicus [15]): 4.96 L/h/kg; Vd [16]: 5.17 L/kg; Activity (Rattus norvegicus [17]): -75%; clearance [18]: 30.8 mL/min/kg; Stability [19]: Stable; Activity (Rattus norvegicus [20]): 95%; Activity (Rattus norvegicus [21]): Non-toxic; Activity (Rattus norvegicus [22]): Non-toxic; Activity (Rattus norvegicus [23]): Non-toxic
6.40	COC(=O)c1sccc1NC(=O)N(CCC(c1ccccc1)c1ccccc1)CCN1CCOCC1	
6.70	CN(C)CCNC(=O)c1ccc2nc(NC(=O)N(CCC(c3ccccc3)c3ccccc3)CCN3CCOCC3)sc2c1	

pEC50 [3]	Structure (SMILES)	also measured
6.82	Cn1c(NC(=O)N(CCC(c2ccccc2)c2ccccc2)CCN2CCOCC2)nc2ccccc21	
6.40	COc1cc(C)nc(NC(=O)N(CCC(c2ccccc2)c2ccccc2)CCN2CCOCC2)n1	
6.00	CCOc1ccc2nc(NC(=O)N(CCC(c3ccccc3)c3ccccc3)CCN3CCOCC3)sc2c1	
6.22	Cc1cccc2sc(NC(=O)N(CCC(c3ccccc3)c3ccccc3)CCN3CCOCC3)nc12	
5.77	Cc1noc(NC(=O)N(CCC(c2ccccc2)c2ccccc2)CCN2CCOCC2)c1C	
6.70	O=C(Nc1nc2ccc(F)cc2s1)N(CCC(c1ccccc1)c1ccccc1)CCN1CCOCC1	
6.52	O=C(Nc1nccs1)N(CCC(c1ccccc1)c1ccccc1)CCN1CCOCC1	
6.35	O=C(Nc1cnccn1)N(CCC(c1ccccc1)c1ccccc1)CCN1CCOCC1	
6.70	CCOC(=O)c1ccc2nc(NC(=O)N(CCC(c3ccccc3)c3ccccc3)CCN3CCOCC3)sc2c1	
7.05	O=C(Nc1nc2ccc(OC(F)(F)F)cc2s1)N(CCC(c1ccccc1)c1ccccc1)CCN1CCOCC1	
7.22	O=C(Nc1nc2ccc(Cl)cc2s1)N(CCC(c1ccccc1)c1ccccc1)CCN1CCOCC1	
7.70	O=C(Nc1nc2c(Cl)cccc2s1)N(CCC(c1ccccc1)c1ccccc1)CCN1CCOCC1	
7.52	COc1cccc2sc(NC(=O)N(CCC(c3ccccc3)c3ccccc3)CCN3CCOCC3)nc12	
7.22	O=C(Nc1nc2ccccc2[nH]1)N(CCC(c1ccccc1)c1ccccc1)CCN1CCOCC1	
7.40	COc1ccc2nc(NC(=O)N(CCC(c3ccccc3)c3ccccc3)CCN3CCOCC3)sc2c1	

Structure (SMILES)	pEC50 [3]	also measured
O=C(Nc1nc2ccccc2s1)N(CCC(c1ccccc1)c1ccccc1)CCN1CCOCC1 [listing 2 of 2 here]	7.70	Activity (Salmonella typhimurium): Non-toxic; inhibition (INH) [24]: Active
